Laboratory results: paper PMC8566757 (Food Chemistry: X, 2021)

Columns and labels:
[1] = target: T1, xanthine oxidase (Bos taurus, UniProt P80457); assay: Uric acid formation catalyzed by XO; format: biochemical
How it was run: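 Xanthine oxidase (Grade IV) was run in 40 mM sodium carbonate with 0.1 mM EDTA, pH 10.0, at 25 °C. Xanthine was 0–200 µM, and test compound came from a 10 mM DMSO stock. Start with 0.04 unit XO and record uric acid at 293 nm for 60 s. Rate came from the linear rise, against a DMSO control. IC50 was taken at 200 µM xanthine. Mode and kinetic parameters were fitted from ≥3 separate runs.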

[2] = target: T1, xanthine oxidase; assay: O2- generation catalyzed by XO; format: biochemical
[3] = Scavenging of DPPH radicals and initial scavenging rate; settings: for DPPH activity: 20 min, 25 °C, pH 5.5
How it was run: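 DPPH (3 mM ethanolic stock) was mixed with 100 mM acetate buffer (pH 5.5) and ethanol. Test compound (10 mM DMSO stock) was added, with DMSO as control, and kept at 25 °C for 20 min. Absorbance was read at 517 nm (ε = 8.32 X 103). The initial rate came from the absorbance drop just after compound addition. Runs were done ≥3 times.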

T1 sequence (P80457 whole entry): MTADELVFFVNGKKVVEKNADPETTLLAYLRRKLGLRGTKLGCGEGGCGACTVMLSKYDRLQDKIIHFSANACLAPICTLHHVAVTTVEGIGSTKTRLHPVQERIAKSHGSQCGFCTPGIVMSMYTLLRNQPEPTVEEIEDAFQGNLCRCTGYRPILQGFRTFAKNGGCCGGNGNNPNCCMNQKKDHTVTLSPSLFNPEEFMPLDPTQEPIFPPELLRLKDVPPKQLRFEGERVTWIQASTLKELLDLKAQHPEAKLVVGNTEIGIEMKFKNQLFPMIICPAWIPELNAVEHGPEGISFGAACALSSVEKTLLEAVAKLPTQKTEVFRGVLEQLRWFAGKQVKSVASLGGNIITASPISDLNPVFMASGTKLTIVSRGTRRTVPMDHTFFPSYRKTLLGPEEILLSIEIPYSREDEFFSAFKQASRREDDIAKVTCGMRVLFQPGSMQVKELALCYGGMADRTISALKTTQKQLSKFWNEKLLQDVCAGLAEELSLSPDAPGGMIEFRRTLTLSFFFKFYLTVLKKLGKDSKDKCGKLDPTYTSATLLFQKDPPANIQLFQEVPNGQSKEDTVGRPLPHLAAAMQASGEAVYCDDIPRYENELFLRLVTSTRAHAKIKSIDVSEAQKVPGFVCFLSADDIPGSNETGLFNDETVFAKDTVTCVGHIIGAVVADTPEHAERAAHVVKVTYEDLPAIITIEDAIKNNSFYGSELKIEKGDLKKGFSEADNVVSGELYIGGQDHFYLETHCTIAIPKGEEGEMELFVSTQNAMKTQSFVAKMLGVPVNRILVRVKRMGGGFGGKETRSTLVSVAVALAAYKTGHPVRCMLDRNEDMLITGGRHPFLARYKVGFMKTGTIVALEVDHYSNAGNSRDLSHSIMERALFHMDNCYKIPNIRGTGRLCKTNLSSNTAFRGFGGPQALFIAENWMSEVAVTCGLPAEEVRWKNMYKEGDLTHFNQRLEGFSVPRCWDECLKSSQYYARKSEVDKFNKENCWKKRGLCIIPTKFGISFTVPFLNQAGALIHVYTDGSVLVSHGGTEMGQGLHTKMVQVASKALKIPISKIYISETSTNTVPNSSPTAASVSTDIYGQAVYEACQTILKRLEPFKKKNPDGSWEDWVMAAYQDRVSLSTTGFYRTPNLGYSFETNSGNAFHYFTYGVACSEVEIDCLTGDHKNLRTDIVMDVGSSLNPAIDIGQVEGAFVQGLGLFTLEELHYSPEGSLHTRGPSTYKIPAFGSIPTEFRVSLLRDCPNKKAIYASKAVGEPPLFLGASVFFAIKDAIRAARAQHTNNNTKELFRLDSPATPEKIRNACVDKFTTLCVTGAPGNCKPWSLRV

Row | Compound | IC50 [1] [µM] | Ki [1] [µM] | IC50 [2] [µM] | Ki [2] [µM] | K’i, inhibition of O2- generation using xanthine oxidase ([2]; mixed type kinetics, xanthine 0 – 200 µM, pH 10.0) [µM] | Inhibition kinetics (mode) of O2- generation ([2]; xanthine 0 – 200 µM) | DPPH activity [3] | Initial rate of DPPH scavenging ([3]; after the addition of sample solution) [µmol/L/s] | Inhibition kinetics (mode) of uric acid formation ([1]; versus xanthine)
1 | Oc1cc(O)cc(/C=C/c2ccc(O)c(O)c2)c1 [Piceatannol (6), Piceatannol] | 15 ± 5 | 6.7 ± 1.6 | 4.5 ± 0.4 | 2.2 ± 0.1 | 21.1 ± 1.0 | mixed type | 2.45 ± 0.13 DPPH molecules / a molecule of stilbene compound | 3.75 | –
2 | COc1cc(/C=C/c2ccc(O)cc2)cc(OC)c1 [Pterostilbene (5), Pterostilbene] | > 50 | – | 124 ± 16 | 43 ± 5 | – | – | 0.74 ± 0.10 DPPH molecules / a molecule of stilbene compound | – | –
3 | Oc1ccc(/C=C/c2cc(O)cc(O)c2)cc1 [Resveratrol (1), Resveratrol] | 34 ± 4 | 7.7 ± 0.7 | 21 ± 3 | 7.1 ± 1 | – | – | 0.72 ± 0.27 DPPH molecules / a molecule of stilbene compound | – | competitive inhibition
4 | OC[C@H]1O[C@@H](Oc2cc(O)cc(/C=C/c3ccc(O)cc3)c2)[C@H](O)[C@@H](O)[C@@H]1O [Resveratrol-3-glucoside (2), Resveratrol-3-glucoside] | > 50 | – | 49 ± 1 | 19 ± 2 | – | – | 0.59 ± 0.15 DPPH molecules / a molecule of stilbene compound | – | –
